Data set [1] is described as follows: Inhibition of Norovirus 3CL protease preincubated for 30 mins followed by addition of Edans-DFHLQ/GP-Dabcyl as substrate measured after 1 hr by FRET assay. The gist of the method:
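Protease preincubated 30 min at 37°C with serially diluted compound or DMSO in 20 mM HEPES pH 8, 200 mM NaCl, 0.4 mM EDTA, 60% glycerol, 6 mM DTT; Edans-DFHLQ/GP-Dabcyl substrate then added. Fluorescence (ex 360/em 460 nm) read 1 h later; background (substrate, no protease) subtracted; IC50 from variable-slope dose-response fit.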

For a further data set, the system named is Norovirus. In words: Antiviral activity Norovirus infected in human HG23 cells assessed as decrease in viral RNA level measured after 48 hrs by qRT-PCR analysis. Type of data set: functional, cell-based. Particulars: HG23, 48 h. The essentials: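 Norwalk virus replicon-bearing HG23 cells, confluent and semi-confluent, exposed 48 h to compound (up to 100 μM) or DMSO (<0.1%) in medium. Total RNA extracted, viral genome quantified by real-time qRT-PCR; EC50 derived from concentration-response data.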

A short description of data set [2]: Cytotoxicity against human HG23 cells measured after 72 hrs by […] CytoTox-96 non-radioactive assay. In kind it is cell-based.

The IC50 is the concentration that gives 50% inhibition. Broadly, the EC50 is the midpoint of the concentration-response curve. One may read the CC50 as the concentration at which the toxic effect on the cells reaches its halfway point. Compound `O=C[C@H](C[C@@H]1CCNC1=O)NC(=O)[C@H](CC1CCCCC1)NS(=O)(=O)c1cccs1` had a half-maximal inhibitory concentration (IC50) in data set [1] of 10400 nM. Besides, in the data set with Norovirus, the EC50 came to 8500 nM. In data set [2], the CC50 at 72 h is greater than 100000 nM.
The like results for `O=C1NCC[C@H]1C[C@H](NC(=O)[C@H](CC1CCCCC1)NS(=O)(=O)c1cccc(Cl)c1)C(O)S(=O)(=O)O` (stereo partly specified) were, in that order, 5700 nM, 1900 nM and greater than 100000 nM.
Taken in the same sequence, the figures for `O=C1NCC[C@H]1C[C@H](NC(=O)[C@H](CC1CCCCC1)NS(=O)(=O)c1ccc(-c2ccccc2)cc1)C(O)S(=O)(=O)O` (stereo partly specified) were 1100 nM, 1200 nM and greater than 100000 nM.
Taken in the same sequence, the figures for `O=C[C@H](C[C@@H]1CCNC1=O)NC(=O)[C@H](CC1CCCCC1)NS(=O)(=O)CCN1C(=O)c2ccccc2C1=O` were 2500 nM, 2300 nM and greater than 100000 nM.
For `O=C[C@H](C[C@@H]1CCNC1=O)NC(=O)[C@H](CC1CCCCC1)NS(=O)(=O)c1ccc(F)cc1`, the concentration for half-maximal inhibition (IC50) in data set [1] worked out at 4800 nM. For the same compound, in the data set with Norovirus, the EC50 was 2000 nM. For the same compound, the CC50 at 72 h in data set [2] is greater than 100000 nM.
Taken in the same sequence, the figures for `O=C[C@H](C[C@@H]1CCNC1=O)NC(=O)[C@H](CC1CCCCC1)NS(=O)(=O)Cc1ccccc1` were 4500 nM, 4100 nM and greater than 100000 nM.
Taken in the same sequence, the figures for `COc1ccc(OCCCS(=O)(=O)N[C@@H](CC2CCCCC2)C(=O)N[C@@H](C[C@@H]2CCNC2=O)C(O)S(=O)(=O)O)cc1` (stereo partly specified) were 1600 nM, 200 nM and greater than 100000 nM.
In data set [1], `O=C[C@H](C[C@@H]1CCNC1=O)NC(=O)[C@H](CC1CCCCC1)NS(=O)(=O)c1ccc(-c2ccccc2)cc1` came in with an IC50 of 1300 nM. Besides, the EC50 with Norovirus came to 1300 nM. The CC50 at 72 h in data set [2] is greater than 100000 nM.
With `O=C[C@H](C[C@@H]1CCNC1=O)NC(=O)[C@H](CC1CCCCC1)NS(=O)(=O)CCc1ccccc1`, the IC50 in data set [1] was 1800 nM. Moreover, the EC50 in the data set with Norovirus is 700 nM. The CC50 at 72 h in data set [2] is greater than 100000 nM.
As for `O=C1NCC[C@H]1C[C@H](NC(=O)[C@H](CC1CCCCC1)NS(=O)(=O)c1ccc(Cl)cc1)C(O)S(=O)(=O)O` (stereo partly specified), 5100 nM corresponded to half-maximal inhibition in data set [1] (IC50). Moreover, the concentration for a half-maximal effect (EC50) in the data set on Norovirus stood at 7200 nM. Further, the CC50 at 72 h in data set [2] was greater than 100000 nM.
As to `O=C1NCC[C@H]1C[C@H](NC(=O)[C@H](CC1CCCCC1)NS(=O)(=O)CCN1C(=O)c2ccccc2C1=O)C(O)S(=O)(=O)O` (stereo partly specified), the IC50 in data set [1] worked out at 2600 nM. In the data set with Norovirus, the EC50 was 2100 nM. In data set [2], the 50% cytotoxic concentration (CC50) at 72 h is greater than 100000 nM.
Turning to `CCCCCCCCCCOC(=O)N[C@@H](CC1CCCCC1)C(=O)N[C@H](C=O)C[C@@H]1CCNC1=O`, in data set [1], the IC50 was 300 nM. Besides, in the data set with Norovirus, the half-maximal effective concentration (EC50) came out at 100 nM. Moreover, the CC50 at 72 h in data set [2] came out at 32100 nM.
The like results for `O=C(N[C@@H](CC1CCCCC1)C(=O)N[C@@H](C[C@@H]1CCNC1=O)C(O)S(=O)(=O)O)OCCc1cccc(Cl)c1` (stereo partly specified) were, in that order, 500 nM, 100 nM and 46700 nM.
Compound `O=C[C@H](C[C@@H]1CCNC1=O)NC(=O)[C@H](CC1CCCCC1)NS(=O)(=O)c1cccc(Cl)c1` had an IC50 in data set [1] of 5500 nM. Moreover, the 50% effective concentration (EC50) with Norovirus worked out at 2300 nM. Moreover, in data set [2], the CC50 at 72 h is greater than 100000 nM.
In data set [1], `O=C[C@H](C[C@@H]1CCNC1=O)NC(=O)[C@H](CC1CCCCC1)NS(=O)(=O)c1ccccc1` had an IC50 of 8500 nM. Further, in the data set on Norovirus, the EC50 stood at 9500 nM. For the same compound, the half-maximal cytotoxic concentration (CC50) at 72 h in data set [2] was greater than 100000 nM.
`O=C[C@H](C[C@@H]1CCNC1=O)NC(=O)[C@H](CC1CCCCC1)NS(=O)(=O)CCc1cccc(Cl)c1` came in with a 50% inhibitory concentration (IC50) in data set [1] of 2300 nM. Besides, the half-maximal effective concentration (EC50) in the data set on Norovirus amounted to 1100 nM. For the same compound, the CC50 at 72 h in data set [2] is greater than 100000 nM.
In the case of `O=C1NCC[C@H]1C[C@H](NC(=O)[C@H](CC1CCCCC1)NS(=O)(=O)CCc1cccc(Cl)c1)C(O)S(=O)(=O)O` (stereo partly specified), in data set [1], half-maximal inhibition (IC50) required 1900 nM. The half-maximal effective concentration (EC50) with Norovirus was 800 nM. Moreover, the CC50 at 72 h in data set [2] was greater than 100000 nM.
Taken in the same sequence, the figures for `CCCCCCCCS(=O)(=O)N[C@@H](CC1CCCCC1)C(=O)N[C@@H](C[C@@H]1CCNC1=O)C(O)S(=O)(=O)O` (stereo partly specified) were 1100 nM, 200 nM and 35400 nM.
On to `O=C[C@H](C[C@@H]1CCNC1=O)NC(=O)[C@H](CC1CCCCC1)NS(=O)(=O)c1ccc(Cl)cc1`, for which the concentration for half-maximal inhibition (IC50) in data set [1] came out at 5800 nM. In addition, the half-maximal effective concentration (EC50) in the data set on Norovirus worked out at 3500 nM. Further, the cytotoxic concentration (CC50) at 72 h in data set [2] is greater than 100000 nM.
In data set [1], `O=C1NCC[C@H]1C[C@H](NC(=O)[C@H](CC1CCCCC1)NS(=O)(=O)c1ccccc1)C(O)S(=O)(=O)O` (stereo partly specified) yielded a 50% inhibitory concentration (IC50) of 13500 nM. Also, the EC50 in the data set on Norovirus turned out to be 12300 nM. For the same compound, the 50% cytotoxic concentration (CC50) at 72 h in data set [2] was greater than 100000 nM.
In data set [1], `O=C1NCC[C@H]1C[C@H](NC(=O)[C@H](CC1CCCCC1)NS(=O)(=O)c1cccs1)C(O)S(=O)(=O)O` (stereo partly specified) came in with an IC50 of 8500 nM. The EC50 with Norovirus turned out to be 8100 nM. The CC50 at 72 h in data set [2] is greater than 100000 nM.
The compound `O=C1NCC[C@H]1C[C@H](NC(=O)[C@H](CC1CCCCC1)NS(=O)(=O)Cc1ccccc1)C(O)S(=O)(=O)O` (stereo partly specified) gave an IC50 in data set [1] of 4300 nM. Besides, the EC50 with Norovirus came out at 4300 nM. In data set [2], the CC50 at 72 h is greater than 100000 nM.
In data set [1], `CCCCCCCCCCOC(=O)N[C@@H](CC1CCCCC1)C(=O)N[C@@H](C[C@@H]1CCNC1=O)C(O)S(=O)(=O)O` (stereo partly specified) yielded a half-maximal inhibitory concentration (IC50) of 400 nM. The EC50 in the data set on Norovirus came out at 200 nM. For the same compound, the half-maximal cytotoxic concentration (CC50) at 72 h in data set [2] was 34500 nM.
For the compound `O=C[C@H](C[C@@H]1CCNC1=O)NC(=O)[C@H](CC1CCCCC1)NS(=O)(=O)Cc1ccc(Cl)cc1`, the midpoint of inhibition in data set [1], the IC50, lay at 1800 nM. For the same compound, the EC50 in the data set with Norovirus was 2400 nM. Further, the CC50 at 72 h in data set [2] was greater than 100000 nM.
Taken in the same sequence, the figures for `O=C1NCC[C@H]1C[C@H](NC(=O)[C@H](CC1CCCCC1)NS(=O)(=O)CCc1ccccc1)C(O)S(=O)(=O)O` (stereo partly specified) were 2100 nM, 800 nM and greater than 100000 nM.
On to `O=C[C@H](C[C@@H]1CCNC1=O)NC(=O)[C@H](CC1CCCCC1)NC(=O)OCCOCc1ccccc1`, for which inhibition in data set [1] was half-maximal at 2100 nM (IC50). Moreover, the concentration for a half-maximal effect (EC50) in the data set on Norovirus amounted to 200 nM. In data set [2], the cytotoxic concentration (CC50) at 72 h was greater than 100000 nM.
`CCCCCCCCS(=O)(=O)N[C@@H](CC1CCCCC1)C(=O)N[C@H](C=O)C[C@@H]1CCNC1=O` came in with a half-inhibitory concentration (IC50) in data set [1] of 1200 nM. Further, the half-maximal effective concentration (EC50) in the data set on Norovirus is 300 nM. Moreover, in data set [2], the cytotoxic concentration (CC50) at 72 h worked out at 33800 nM.
Consider `COc1ccc(OCCCS(=O)(=O)N[C@@H](CC2CCCCC2)C(=O)N[C@H](C=O)C[C@@H]2CCNC2=O)cc1`, for which, in data set [1], half-maximal inhibition (IC50) was put at 1800 nM. Besides, in the data set on Norovirus, the half-maximal effective concentration (EC50) was 200 nM. For the same compound, the CC50 at 72 h in data set [2] was greater than 100000 nM.
The like results for `O=C(N[C@@H](CC1CCCCC1)C(=O)N[C@@H](C[C@@H]1CCNC1=O)C(O)S(=O)(=O)O)OCCOCc1ccccc1` (stereo partly specified) were, in that order, 1600 nM, 300 nM and greater than 100000 nM.
`O=C1NCC[C@H]1C[C@H](NC(=O)[C@H](CC1CCCCC1)NS(=O)(=O)c1ccc(F)cc1)C(O)S(=O)(=O)O` (stereo partly specified): it took 6200 nM to reach half-maximal inhibition in data set [1] (IC50). Further, the EC50 in the data set with Norovirus was found to be 2100 nM. Further, in data set [2], the CC50 at 72 h is greater than 100000 nM.
`O=C[C@H](C[C@@H]1CCNC1=O)NC(=O)[C@H](CC1CCCCC1)NC(=O)OCCc1cccc(Cl)c1` returned an IC50 in data set [1] of 600 nM. Besides, in the data set on Norovirus, the concentration giving a half-maximal response (EC50) was determined as 100 nM. Also, in data set [2], the 50% cytotoxic concentration (CC50) at 72 h amounted to 43200 nM.
`O=C1NCC[C@H]1C[C@H](NC(=O)[C@H](CC1CCCCC1)NS(=O)(=O)Cc1ccc(Cl)cc1)C(O)S(=O)(=O)O` (stereo partly specified) showed a half-inhibitory concentration (IC50) in data set [1] of 1200 nM. Besides, in the data set on Norovirus, the EC50 came out at 2200 nM. The CC50 at 72 h in data set [2] was greater than 100000 nM.

These data come from ChEMBL document CHEMBL4002574, “Structure-based exploration and exploitation of the S4 subsite of norovirus 3CL protease in the design of potent and permeable inhibitors” (Eur J Med Chem, 2017).
